The values below come from ChEMBL document CHEMBL1268829, “Design, synthesis and activity of benzothiazole-based inhibitors of NO production in LPS-activated macrophages” (Bioorg Med Chem Lett, 2010).

SMILES strings stand for the structures. Activity calls are given as the source filed them. The calls are words filed in the database; no cut-off is given here.

Test [1] concerns RAW264.7. The test can be described thus: Inhibition of LPS-induced nitric oxide production in mouse RAW264.7 cells at 20 uM after 20 hrs by Griess method. To be noted: RAW264.7, 20 h. It is filed as functional. The essentials: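 Cells plated at 1 × 10⁵ cells/mL in 10% FBS-DMEM for 24 h, then given 1% FBS medium with compound at 20 μM plus LPS (1 μg/mL) for 20 h. Supernatant nitrite read by Griess reagent at 570 nm against a sodium nitrite standard. Percent inhibition relative to LPS control, n = 3.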
On the technique in general: Nitrite, measured by Griess reagent, commonly stands in for NO production.

In test [2] the test system is RAW264.7. The test can be described thus: Inhibition of sNFkappaB nuclear translocation in LPS-induced mouse RAW264.7 cells at 20 uM pretreated for 30 mins before LPS challenge for 30 mins by Western blotting. It is filed as cell-based. A digest of the protocol: (§1)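 Cells pretreated 30 min with compound at 20 μM, then LPS (1 μg/mL) for 30 min. Cytoplasmic IκB-α and nuclear p65 measured by Western blot. Levels normalized to PARP.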
Background: A western blot detects proteins with antibodies after separation by electrophoresis.

Test [3] has as its system RAW264.7. The test can be described thus: Inhibition of I-kappaB-alpha degradation in LPS-induced mouse RAW264.7 cells at 20 uM pretreated for 30 mins before LPS challenge for 30 mins by Western blotting. Type of test: cell-based. A digest of the protocol: as §1
The test system of test [4] is RAW264.7. The test can be described thus: Inhibition of LPS-induced COX2 mRNA expression in mouse RAW264.7 cells at 20 uM treated after LPS challenge by RT-PCR. It is filed as functional, cell-based. The essentials:
(§2)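 Cells at 1.8 × 10⁶ per 60 mm dish stimulated 6 h with LPS (1 μg/mL) with or without compound (20 μM). Total RNA taken for RT-PCR of iNOS, COX-2 and β-actin: 25 cycles of 94 °C, 55 °C and 72 °C, 30 s each. Products resolved on 2% agarose.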

In test [5] the test system is RAW264.7. The test can be described thus: Inhibition of LPS-induced COX2 mRNA expression in mouse RAW264.7 cells at 20 uM pretreated for 6 hrs before LPS challenge by RT-PCR. Type of test: functional, cell-based.
In test [6] the test system is RAW264.7. The test can be described thus: Inhibition of LPS-induced nitric oxide production in mouse RAW264.7 cells after 20 hrs by Griess method. It is filed as functional, cell-based. To be noted: RAW264.7, 20 h. A digest of the protocol: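 Cells plated at 1 × 10⁵ cells/mL in 10% FBS-DMEM for 24 h, then switched to 1% FBS medium. Incubated 20 h with LPS (1 μg/mL) with or without compound. Supernatant nitrite read with Griess reagent, 10 min at room temperature, absorbance 570 nm, against a sodium nitrite standard. IC₅₀ from dose–response curve.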

In test [7] the test system is RAW264.7. The test can be described thus: Inhibition of LPS-induced iNOS expression in mouse RAW264.7 cells at 20 uM treated for 20 hrs during LPS activation by Western blot. Type of test: functional, cell-based. The essentials: (§3)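 RAW 264.7 cells given compound (20 μM) during 20 h LPS (1 μg/mL) activation, then washed and lysed. 20 μg lysate protein run on 8% SDS-PAGE and blotted to PVDF. Probed for iNOS, COX-2 and actin, with ECL detection.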

Test [8] relates to RAW264.7. The test can be described thus: Inhibition of LPS-induced iNOS mRNA expression in mouse RAW264.7 cells at 20 uM treated after LPS challenge by RT-PCR. It is filed as functional, cell-based. A digest of the protocol:
as §2

Test [9] deals with RAW264.7. Put plainly: Inhibition of LPS-induced COX2 expression in mouse RAW264.7 cells at 20 uM treated for 20 hrs during LPS activation by Western blot. It is filed as functional, cell-based. A digest of the protocol:
as §3

Test [10] has as its system RAW264.7. The test can be described thus: Inhibition of LPS-induced iNOS mRNA expression in mouse RAW264.7 cells at 20 uM pretreated for 6 hrs before LPS challenge by RT-PCR. Type of test: functional, cell-based.

For orientation: inhibition means the share of the control response that was lost under treatment. In the test with RAW264.7 [1], `Nc1nc2c(O)cccc2s1` showed an inhibition at 20 µM of 11.4%.
Broadly, the IC50 is the midpoint of a concentration-inhibition curve. In the case of `COc1ccc2[nH]cc(CC(=O)Nc3cccc(COc4cccc5scnc45)c3)c2c1`, the inhibition entry in the test on RAW264.7 [2], with RAW264.7 [3], in the test on RAW264.7 [5], in the test on RAW264.7 [7], in the test on RAW264.7 [9] and in the test on RAW264.7 [10] was “Active” each time. Further, the inhibition result in the test on RAW264.7 [4] and with RAW264.7 [8] was “inactive” in each case. The compound also had an IC50 with RAW264.7 [6] of 4.2 µM. The compound also displayed an inhibition at 20 µM in the test on RAW264.7 [1] of 75.9%.
On to `CS(=O)(=O)Nc1ccccc1COc1cccc2scnc12`, for which 20 µM produced 0.4% inhibition in the test with RAW264.7 [1].
On to `COc1cccc2scnc12`, for which the inhibition at 20 µM in the test with RAW264.7 [1] was 18.6%.
`Oc1cccc2scnc12` yielded an inhibition at 20 µM in the test on RAW264.7 [1] of 8.6%.
In the case of `O=C(Cc1ccc2c(c1)OCO2)Nc1ccccc1COc1cccc2scnc12`, in the test on RAW264.7 [6], the IC50 was found to be 72.3 µM. Also, in the test on RAW264.7 [1], the inhibition at 20 µM amounted to 32.5%.
In the test with RAW264.7 [1], `Cc1ccc(COc2cccc3scnc23)cc1` returned an inhibition at 20 µM of 10.4%.
As for `c1ccc(COc2cccc3scnc23)cc1`, in the test on RAW264.7 [1], at 20 µM the inhibition was 12.3%.
In the test on RAW264.7 [1], `COc1ccc(/C=C/C(=O)Nc2ccccc2COc2cccc3scnc23)cc1OC` showed an inhibition at 20 µM of 44.7%.
Still for that read-out and setting: the same measure for `Cc1ccc(COc2cccc3sc(N)nc23)cc1`: 14.4%.
For the compound `COc1ccc(/C=C/C(=O)N(Cc2ccccc2)c2ccccc2COc2cccc3scnc23)cc1OC`, the inhibition result in the test with RAW264.7 [2], with RAW264.7 [3], in the test with RAW264.7 [5], in the test on RAW264.7 [7], in the test on RAW264.7 [9] and in the test on RAW264.7 [10] was “Active” in each case. In addition, the inhibition entry with RAW264.7 [4] and with RAW264.7 [8] was “inactive” in each case. Also, the IC50 in the test on RAW264.7 [6] amounted to 20.9 µM. In addition, the inhibition at 20 µM in the test on RAW264.7 [1] worked out at 39.8%.
Turning to `c1ccc(CNc2ccccc2COc2cccc3scnc23)cc1`, the inhibition result in the test with RAW264.7 [2], in the test with RAW264.7 [3], in the test on RAW264.7 [5], in the test on RAW264.7 [7], with RAW264.7 [9] and with RAW264.7 [10] was “Active” each time. Moreover, the inhibition entry with RAW264.7 [4] and with RAW264.7 [8] was “inactive” each time. The compound also had an IC50 with RAW264.7 [6] of 17.2 µM. Besides, the inhibition at 20 µM in the test on RAW264.7 [1] is 55.8%.
For the compound `Nc1ccccc1COc1cccc2scnc12`, in the test with RAW264.7 [1], the inhibition at 20 µM is 15.2%.
In the case of `CC(=O)Nc1ccccc1COc1cccc2scnc12`, in the test with RAW264.7 [1], the inhibition at 20 µM turned out to be 3.7%.
In the test on RAW264.7 [1], `COc1ccc(CCC(=O)Nc2ccccc2COc2cccc3scnc23)cc1OC` gave an inhibition at 20 µM of 11.6%.
Take `O=C(Cc1ccc2c(c1)OCO2)Nc1cccc(COc2cccc3scnc23)c1`: the IC50 with RAW264.7 [6] came to 23.6 µM. In the test with RAW264.7 [1], this compound yielded an inhibition at 20 µM of 58.9%.
For the compound `COc1ccc2[nH]cc(CC(=O)Nc3ccccc3COc3cccc4scnc34)c2c1`, in the test with RAW264.7 [1], the inhibition at 20 µM stood at 36.4%.
In the test with RAW264.7 [6], `O=C(Cc1ccc2c(c1)OCO2)N(Cc1ccccc1)c1ccccc1COc1cccc2scnc12` gave an IC50 of 21.2 µM. In the test on RAW264.7 [1], this compound displayed an inhibition at 20 µM of 54.9%.
In turn, `Nc1cccc(COc2cccc3scnc23)c1` showed an inhibition at 20 µM in the test with RAW264.7 [1] of 32.9%.
